The source of these data is article PMC7254805 (ACS Omega, 2020).

As a reminder, the Cmax is the peak of the concentration-time curve. The Tmax is the time at which the peak concentration occurs. As usually defined, the half-life is the time needed for the level to fall by half in the phase considered. A high value points to slow decline. As usually defined, the IC50 is the concentration needed to halve the response being measured. The low end stands for greater potency, the high end for weaker potency. One may read the IC90 as the concentration needed for an effect of 90%. As a reminder, the solubility is how much of the substance goes into solution per volume.

Data set [1] is described as follows: Oral bioavailability in mice, plasma RP-HPLC. It is filed as in vivo, BALB/c mice.
Another data set concerns Huh7.5 cells. Briefly: Cell viability MTT assay. It is filed as cell-based. The note with it: up to 5 mM. Put shortly:
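Huh7.5 cells are seeded at 2 × 10^4 per well in DMEM with 10% serum and incubated overnight at 37 °C. After 12 h, cells are treated with a range of test compound concentrations, and viability is read by MTT. Untreated cells serve as control. Data are mean ± SD of three independent experiments; CC50 is taken from the dose response.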
In general terms: Tetrazolium dyes change colour on reduction, which living cells bring about.

Another data set addresses trypsin (Sus scrofa, UniProt P00761). Put plainly: Cellular serine protease. The note with it: up to 250 μM. It is filed as biochemical. In outline: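 Trypsin is pre-incubated with increasing test compound concentrations, then FITC-labelled casein substrate is added for 1 h at 37 °C. The reaction is stopped with trichloroacetic acid (6.1 N) and centrifuged. Supernatant fluorescence is read at excitation 485 nm and emission 538 nm. Activity is expressed relative to a no-compound reaction (100%); G. max trypsin inhibitor is the positive control.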

Data set [2] deals with BALB/c mice. Put plainly: Sub-acute. The data set is classed as in vivo. In outline: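 Sub-acute oral toxicity per OECD 407 in BALB/c mice. Test compounds are given orally daily for 28 consecutive days at 1000 or 500 mg/kg b. wt/day, in water or PEG-400. Vehicle controls receive water or PEG-400 at 200 μL/day/mouse. Body weight, food and water intake, behaviour and toxicity signs are recorded. Liver sections (5 μm) are H&E-stained for light microscopy.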

The target in another data set is HCV NS3/4A protease (Hepatitis C virus, UniProt P26662). Put plainly: HCV NS3/4A protease fluorimetric activity assay. It is filed as biochemical. Put shortly:
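Purified single-chain NS3/4A (scNS3/4A, 0.1 μM) is pre-incubated with test compound, then purified EGFP-NS5A/B-CBD fusion substrate (0.5 μM) is added for 1 h at 37 °C. Cellulose slurry stops the reaction; after centrifugation, supernatant fluorescence is read at 484/538 nm. Compounds are screened at 50 μM, with dose response over 10–100 μM. Activity is relative to a no-compound reaction (100%); telaprevir is the positive control.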

Data set [3] relates to BALB/c mice. Briefly: Acute oral toxicity in mice. The note with it: for maximum acute tolerance dose: BALB/c mice. It is filed as in vivo.
Data set [4] has as its system Huh7 cells harboring HCV monocistronic replicon genotype 2a (Rep2a). Briefly: HCV replication assay in Rep2a cell line. It is filed as cell-based, HCV genotype 2a. The note with it: at 250 μM, compared with Telaprevir.
A short description of the next data set: Aqueous solubility. It is filed as physicochemical. The conditions noted are these: water.
The mark [5] stands for this setting: BALB/c, mouse, plasma, po, 500 mg/kg.

Converted amounts (≈) assume the structure as drawn. “Also recorded” adds a separate entry of the source. Where only a bound is given, the exact number is not on record here.

Chain of HCV NS3/4A protease (P26662 1027-1208, other chains not shown): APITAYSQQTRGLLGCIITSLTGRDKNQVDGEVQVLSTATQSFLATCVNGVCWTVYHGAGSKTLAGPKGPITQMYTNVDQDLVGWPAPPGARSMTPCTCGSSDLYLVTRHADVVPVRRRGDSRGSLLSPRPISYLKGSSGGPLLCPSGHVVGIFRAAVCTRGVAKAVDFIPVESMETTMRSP
Chain of trypsin (P00761 9-231): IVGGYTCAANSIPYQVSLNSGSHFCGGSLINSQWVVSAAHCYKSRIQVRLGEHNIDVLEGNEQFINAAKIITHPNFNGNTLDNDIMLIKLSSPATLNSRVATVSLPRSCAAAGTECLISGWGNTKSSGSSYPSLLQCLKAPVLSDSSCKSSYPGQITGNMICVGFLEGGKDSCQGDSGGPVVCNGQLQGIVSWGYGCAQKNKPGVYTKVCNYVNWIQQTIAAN

As for `COc1ccc(CC(CC(=O)O)C(=O)O)cc1OC` (centres unmarked) [D8, 2-(3,4-Dimethoxybenzyl)succinic Acid], in data set [1] (500 mg/kg p.o), the “plasma concentration after 2 h” value came to 595 μg mL^–1. Besides, in data set [1] (setting [5]), the Cmax is ~595 µg/mL, the Tmax turned out to be 1 h and the half-life is 2 h. Also, in the data set on Huh7.5 cells, the cellular toxicity result is reported as “did not induce any toxicity; also recorded: no perceptible cellular toxicity”. Moreover, at trypsin, the “inhibition of trypsin activity” value is on record as “did not show an inhibition; also recorded: does not occur even at 250 μM”. In the data set with BALB/c mice [2] (1000 mg/kg b. wt/day oral, 28 consecutive days), the “changes in general behavior and body weights” value is on record as “did not exhibit any undesirable changes”. Further, in the data set on BALB/c mice [2] (1000 mg/kg b. wt/day oral, 28 days), the liver histology result is “normal histology”. Moreover, on HCV NS3/4A protease, the IC50 is < 10 µM and the IC90 worked out at 50 µM. Also, the liver histology result in the data set on BALB/c mice [3] (maximum acute tolerance dose 4000 mg/kg b. wt p.o, vs water control) is “normal histoarchitecture”. The compound further gave a death of mice with BALB/c mice [3] (oral, 5000 mg/kg b. wt) of 40%. In the data set on BALB/c mice [3] (oral, 5250 mg/kg b. wt), the death of mice is 100%. Also, the “maximum acute tolerance dose” value in the data set with BALB/c mice [3] (oral) is recorded as 4000 mg/kg b. wt. For the same compound, in the data set on BALB/c mice [3] (oral, D8 4000 vs phyllanthin 1500 mg/kg), the “tolerance dose relative to phyllanthin” value is reported as ~2.5 times. The “reduction in HCV negative strand synthesis” value in data set [4] is reported as “matching that of the inhibition by Telapravir”.

As to `COC[C@@H](Cc1ccc(OC)c(OC)c1)[C@@H](COC)Cc1ccc(OC)c(OC)c1` [phyllanthin, reference compound], in data set [1] (500 mg/kg b. wt p.o), the “bioavailability (plasma, up to 24 h)” value was “could not observe any bioavailability”. For the same compound, in data set [1] (1500 mg/kg b. wt p.o), the “absorbed concentration in plasma” value is listed as “very low concentration”. Moreover, in the data set “Aqueous solubility”, the solubility turned out to be 250 µg/mL (≈ 597 µM). For the same compound, in the data set on BALB/c mice [2] (500 mg/kg b. wt/day oral in PEG-400, 28 consecutive days), the “changes in general behavior and body weights” value is recorded as “did not exhibit any undesirable changes”. Moreover, the IC50 at HCV NS3/4A protease was ~50 µM. In the data set on BALB/c mice [3] (oral, 2000 mg/kg b. wt), the death of mice was 100%. In addition, in the data set with BALB/c mice [3] (oral), the “maximum acute tolerance dose” value is recorded as 1500 mg/kg b. wt.
